The EC50 is the concentration that produces a half-maximal response.

T1 sequence (P49019 whole entry): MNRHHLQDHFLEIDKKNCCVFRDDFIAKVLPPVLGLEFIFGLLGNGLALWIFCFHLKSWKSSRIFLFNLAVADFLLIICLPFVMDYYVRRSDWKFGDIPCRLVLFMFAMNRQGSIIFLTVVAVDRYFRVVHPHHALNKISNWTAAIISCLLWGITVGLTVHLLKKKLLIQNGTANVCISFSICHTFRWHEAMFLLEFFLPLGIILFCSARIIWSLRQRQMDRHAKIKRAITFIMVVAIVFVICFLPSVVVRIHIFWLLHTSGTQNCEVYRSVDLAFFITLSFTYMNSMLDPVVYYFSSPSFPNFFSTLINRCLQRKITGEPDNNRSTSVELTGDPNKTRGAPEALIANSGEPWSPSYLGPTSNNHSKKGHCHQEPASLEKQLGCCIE

The first assay is filed under the species Homo sapiens. Put plainly: Selectivity for GPR109a over GPR109b. It is filed as functional. The essentials:
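Whole-cell cAMP (adenylyl cyclase activation) FlashPlate assay on stable clones expressing GPR109a or GPR109b; clones picked by anti-HA immunostaining. Each clone was optimized separately, using 50 000 cells per well and 5 µM forskolin stimulation. Forskolin-stimulated cAMP was set as 100% and unstimulated cAMP as 200%. Agonist EC50 was measured at each receptor.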
Consider `CC1(c2ccccc2)OC(C(=O)O)=CC1=O` (stereo in doubt; 5a), for which the Selectivity ratio amounted to 3.

In the next assay the target is T1, Hydroxycarboxylic acid receptor 3 (Homo sapiens, UniProt P49019). Put plainly: Activity at GPR109b in CHO cells assessed as inhibition of forskolin-induced cAMP generation. It is filed as functional, cell-based. The method in brief:
(§1)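 Whole-cell adenylyl cyclase FlashPlate cAMP assay on a stable receptor clone (positive clones picked by anti-HA immunostaining). Each well held 50 000 cells, stimulated with 5 µM forskolin. Normalisation: forskolin-stimulated cAMP set at 100%, cAMP from cells without forskolin at 200%. Potency reported as EC50 with number of determinations (n).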
For the molecule `CCc1cccc(C2(C)OC(C(=O)O)=CC2=O)c1` (stereo not given), the EC50 was 6.2 µM (agonist).
Still for that read-out and setting: as for `CC1(c2cccc(C(F)(F)F)c2)OC(C(=O)O)=CC1=O` (stereo not given), the figure is 12.6 µM (agonist); as for `CC1(c2ccc(F)cc2)OC(C(=O)O)=CC1=O` (stereo not given), 9.9 µM (agonist); as for `Cc1ccc(C2(C)OC(C(=O)O)=CC2=O)s1` (stereo not given), 0.27 µM (agonist).
Same read-out and setting: then `Cc1sc(C2(C)OC(C(=O)O)=CC2=O)cc1Br` (stereo not given), with 10.4 µM (agonist).
As for `CC1(c2csc(Br)c2)OC(C(=O)O)=CC1=O` (stereo in doubt; 5ai), the EC50 is recorded as 1.5 µM (agonist).
The same measure, in the same setting: then `Cc1cc(C2(C)OC(C(=O)O)=CC2=O)cs1` (stereo in doubt; 5aj), with 0.18 µM (agonist); and `Cc1cc(C2(C)OC(C(=O)O)=CC2=O)cs1` (single isomer, unassigned; (+)), with 0.18 µM (agonist); and `CC1(c2ccc(F)c(F)c2)OC(C(=O)O)=CC1=O` (stereo not given), with 19 µM (agonist).
On the same count and under the same terms, as for `CC1(c2ccc(F)cc2F)OC(C(=O)O)=CC1=O` (stereo not given), the figure is 24 µM (agonist).
The same measure, in the same setting: as for `CC1(c2cc(Br)cs2)OC(C(=O)O)=CC1=O` (stereo not given), the figure is 4.1 µM (agonist).
`CC1(C2=CCCC2)OC(C(=O)O)=CC1=O` (stereo not given): the EC50 is given as 5.1 µM (agonist).
Turning to `Cc1cc(C2(C)OC(C(=O)O)=CC2=O)cs1` (stereo in doubt; (-)-5aj), the 50% effective concentration (EC50) was 5 µM (agonist).
On the same count and under the same terms, as for `CC1(c2ccccc2)OC(C(=O)O)=CC1=O` (stereo in doubt; (+)-5a) [ACIFRAN], the figure is 3 µM (agonist).
With `CC1(c2ccsc2)OC(C(=O)O)=CC1=O` (stereo not given), the EC50 is listed as 4.2 µM (agonist).
The same measure, in the same setting: as for `CC1(c2c(F)cccc2F)OC(C(=O)O)=CC1=O` (stereo not given), the figure is 36 µM (agonist).
On the same count and under the same terms, then `CC1(c2csc(Cl)c2)OC(C(=O)O)=CC1=O` (stereo in doubt; 5ah), with 1.7 µM (agonist); and `CC1(c2cccc(Cl)c2)OC(C(=O)O)=CC1=O` (stereo not given), with 22 µM (agonist); and `Cc1csc(C2(C)OC(C(=O)O)=CC2=O)c1` (stereo not given), with 1.8 µM (agonist).
The same measure, in the same setting: then `CC1(c2ccccc2)OC(C(=O)O)=CC1=O` (stereo in doubt; 5a) [ACIFRAN], with 4.2 µM (agonist); and `CC1(c2csc(Cl)c2)OC(C(=O)O)=CC1=O` (stereo in doubt; (-)-5ah), with 16 µM (agonist); and `CC1(c2ccc(Cl)s2)OC(C(=O)O)=CC1=O` (stereo not given), with 3.7 µM (agonist).
For the molecule `CC1(c2csc(Br)c2)OC(C(=O)O)=CC1=O` (stereo in doubt; (+)-5ai), the concentration giving a half-maximal response (EC50) was 0.37 µM (agonist).
`CC1(c2cc(F)cc(F)c2)OC(C(=O)O)=CC1=O` (stereo not given): the EC50 was 33 µM (agonist).
Regarding `CC1(c2cccc(Br)c2)OC(C(=O)O)=CC1=O` (stereo in doubt; 5u), the EC50 is listed as 4.9 µM (agonist).
In the case of `CC1(c2cccc(I)c2)OC(C(=O)O)=CC1=O` (stereo not given), the EC50 was 5.1 µM (agonist).
Regarding `CC1(c2csc(Cl)c2)OC(C(=O)O)=CC1=O` (single isomer, unassigned; (+)), the EC50 is 0.69 µM (agonist).
`CCC1(c2ccccc2)OC(C(=O)O)=CC1=O` (stereo not given): the EC50 is reported as 4.8 µM (agonist).
Still for that read-out and setting: then `CC1(c2cccc(Br)c2)OC(C(=O)O)=CC1=O` (single isomer, unassigned; (+)), with 14 µM (agonist).

A further assay addresses T1, Hydroxycarboxylic acid receptor 3. Put plainly: Activity at GPR109b in CHO cells assessed as inhibition of forskolin-induced cAMP generation upto 100 uM. It counts as functional, cell-based. Further details: scale not given: the % may be the effect or the level left. The essentials:
as §1
For the molecule `CC1(c2ccco2)OC(C(=O)O)=CC1=O` (stereo not given), the Activity was under 50%.
As for `O=C(O)C1=CC(=O)C2(CCc3ccccc32)O1` (stereo not given), the Activity was under 50%.
Still for that read-out and setting: then `CC1(c2ccncc2)OC(C(=O)O)=CC1=O` (stereo not given), with under 50%; and `COc1cccc(C2(C)OC(C(=O)O)=CC2=O)c1` (stereo not given), with under 50%.
With `O=C(O)c1cccnc1`, the Activity is under 50%.
Still for that read-out and setting: as for `Cc1cccc(C2(C)OC(C(=O)O)=CC2=O)c1` (stereo not given), the figure is under 50%; as for `CC1(c2cc(Cl)ccc2Cl)OC(C(=O)O)=CC1=O` (stereo not given), under 50%; as for `CC1(c2ccccc2)OC(C(=O)O)=CC1=O` (single isomer, unassigned; (-)), under 50%.
The same measure, in the same setting: then `Cc1cnc(C(=O)O)c[n+]1[O-]`, with under 50%.
As to `CC1(c2cccnc2)OC(C(=O)O)=CC1=O` (stereo not given), the Activity is under 50%.

Source of the values: ChEMBL document CHEMBL1142997 (J Med Chem, 2007).
